Experimental data as given in ChEMBL document CHEMBL1641468, “Synthesis of modified siRNA bearing C-5 polyamine-substituted pyrimidine nucleoside in their 3'-overhang regions and its RNAi activity” (Bioorg Med Chem Lett, 2011).
Calls of active or inactive are those of the source. The calls are words filed in the database; no cut-off is given here.

Columns and labels:
[1] = target: T1, Hepatocyte nuclear factor 4-alpha (Homo sapiens) (UniProt P41235); assay: Inhibition of HNF4alpha mRNA expression in human HepG2 cells after 24 hrs by real-time RT-PCR
T1 sequence (whole entry): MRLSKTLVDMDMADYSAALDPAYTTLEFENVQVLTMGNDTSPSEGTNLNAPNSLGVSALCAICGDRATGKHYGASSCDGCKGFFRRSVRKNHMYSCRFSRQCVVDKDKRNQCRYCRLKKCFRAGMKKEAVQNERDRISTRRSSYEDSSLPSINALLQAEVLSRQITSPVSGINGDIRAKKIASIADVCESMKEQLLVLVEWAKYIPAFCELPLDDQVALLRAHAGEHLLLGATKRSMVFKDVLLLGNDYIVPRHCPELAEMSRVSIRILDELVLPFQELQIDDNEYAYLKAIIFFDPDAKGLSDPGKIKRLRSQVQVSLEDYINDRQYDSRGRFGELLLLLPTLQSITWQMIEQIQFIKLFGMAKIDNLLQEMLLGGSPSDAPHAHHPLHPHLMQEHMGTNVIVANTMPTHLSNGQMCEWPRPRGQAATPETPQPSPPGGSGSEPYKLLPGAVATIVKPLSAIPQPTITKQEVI

[2] = target: T1, Hepatocyte nuclear factor 4-alpha (Homo sapiens); assay: Inhibition of HNF4alpha mRNA expression in human HepG2 cells after 24 hrs by RT-PCR analysis; format: cell-based; settings: in the assay text read “after 48 hrs” for “after 24 hrs”
In short: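 HepG2 cells were grown in DMEM with 5% FBS at 37 °C and transfected with siRNA using a transfection reagent. After 24 h at 37 °C, the medium was changed to DMEM with 10% FBS and cells were incubated a further 24 h. Total RNA was reverse-transcribed for real-time PCR (40 cycles). HNF4α mRNA was normalized to GAPDH by ΔΔCt and expressed relative to nonsense control siRNA, using the mean Ct of duplicate PCRs from independent cells.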

**Q.** For `Cc1cn([C@H]2C[C@H](OP(=O)(O)OC[C@H]3O[C@@H](n4cc(CC(=O)NCCN(CCN)CCN)c(=O)[nH]c4=O)C[C@@H]3O)[C@@H](COP(=O)(O)O[C@H]3[C@@H](O)[C@H](n4ccc(N)nc4=O)O[C@@H]3COP(=O)(O)O[C@H]3[C@@H](O)[C@H](n4ccc(N)nc4=O)O[C@@H]3COP(=O)(O)O[C@@H]3[C@H](O)[C@@H](COP(=O)(O)O[C@H]4[C@@H](O)[C@H](n5ccc(=O)[nH]c5=O)O[C@@H]4COP(=O)(O)O[C@H]4[C@@H](O)[C@H](n5ccc(N)nc5=O)O[C@@H]4COP(=O)(O)O[C@H]4[C@@H](O)[C@H](n5cnc6c(N)ncnc65)O[C@@H]4COP(=O)(O)O[C@H]4[C@@H](O)[C@H](n5ccc(N)nc5=O)O[C@@H]4COP(=O)(O)O[C@@H]4[C@H](O)[C@@H](COP(=O)(O)O[C@H]5[C@@H](O)[C@H](n6ccc(N)nc6=O)O[C@@H]5COP(=O)(O)O[C@H]5[C@@H](O)[C@H](n6cnc7c(N)ncnc76)O[C@@H]5COP(=O)(O)O[C@H]5[C@@H](O)[C@H](n6ccc(N)nc6=O)O[C@@H]5COP(=O)(O)O[C@H]5[C@@H](O)[C@H](n6ccc(N)nc6=O)O[C@@H]5COP(=O)(O)O[C@H]5[C@@H](O)[C@H](n6cnc7c(N)ncnc76)O[C@@H]5COP(=O)(O)O[C@H]5[C@@H](O)[C@H](n6ccc(N)nc6=O)O[C@@H]5COP(=O)(O)O[C@H]5[C@@H](O)[C@H](n6ccc(N)nc6=O)O[C@@H]5COP(=O)(O)O[C@H]5[C@@H](O)[C@H](n6ccc(=O)[nH]c6=O)O[C@@H]5COP(=O)(O)O[C@@H]5[C@H](O)[C@@H](COP(=O)(O)O[C@H]6[C@@H](O)[C@H](n7ccc(=O)[nH]c7=O)O[C@@H]6COP(=O)(O)O[C@H]6[C@@H](O)[C@H](n7ccc(=O)[nH]c7=O)O[C@@H]6COP(=O)(O)O)O[C@H]5n5cnc6c(=O)[nH]c(N)nc65)O[C@H]4n4cnc5c(=O)[nH]c(N)nc54)O[C@H]3n3cnc4c(=O)[nH]c(N)nc43)O2)c(=O)[nH]c1=O`, which Activity [1] is on record?
**A.** Active

**Q.** What about the Activity [2] of the same compound?
**A.** Active

**Q.** For `NCCN(CCN)CCNC(=O)Cc1cn([C@H]2C[C@H](OP(=O)(O)OC[C@H]3O[C@@H](n4cc(CC(=O)NCCN(CCN)CCN)c(=O)[nH]c4=O)C[C@@H]3O)[C@@H](COP(=O)(O)O[C@H]3[C@@H](O)[C@H](n4ccc(N)nc4=O)O[C@@H]3COP(=O)(O)O[C@H]3[C@@H](O)[C@H](n4ccc(N)nc4=O)O[C@@H]3COP(=O)(O)O[C@@H]3[C@H](O)[C@@H](COP(=O)(O)O[C@H]4[C@@H](O)[C@H](n5ccc(=O)[nH]c5=O)O[C@@H]4COP(=O)(O)O[C@H]4[C@@H](O)[C@H](n5ccc(N)nc5=O)O[C@@H]4COP(=O)(O)O[C@H]4[C@@H](O)[C@H](n5cnc6c(N)ncnc65)O[C@@H]4COP(=O)(O)O[C@H]4[C@@H](O)[C@H](n5ccc(N)nc5=O)O[C@@H]4COP(=O)(O)O[C@@H]4[C@H](O)[C@@H](COP(=O)(O)O[C@H]5[C@@H](O)[C@H](n6ccc(N)nc6=O)O[C@@H]5COP(=O)(O)O[C@H]5[C@@H](O)[C@H](n6cnc7c(N)ncnc76)O[C@@H]5COP(=O)(O)O[C@H]5[C@@H](O)[C@H](n6ccc(N)nc6=O)O[C@@H]5COP(=O)(O)O[C@H]5[C@@H](O)[C@H](n6ccc(N)nc6=O)O[C@@H]5COP(=O)(O)O[C@H]5[C@@H](O)[C@H](n6cnc7c(N)ncnc76)O[C@@H]5COP(=O)(O)O[C@H]5[C@@H](O)[C@H](n6ccc(N)nc6=O)O[C@@H]5COP(=O)(O)O[C@H]5[C@@H](O)[C@H](n6ccc(N)nc6=O)O[C@@H]5COP(=O)(O)O[C@H]5[C@@H](O)[C@H](n6ccc(=O)[nH]c6=O)O[C@@H]5COP(=O)(O)O[C@@H]5[C@H](O)[C@@H](COP(=O)(O)O[C@H]6[C@@H](O)[C@H](n7ccc(=O)[nH]c7=O)O[C@@H]6COP(=O)(O)O[C@H]6[C@@H](O)[C@H](n7ccc(=O)[nH]c7=O)O[C@@H]6COP(=O)(O)O)O[C@H]5n5cnc6c(=O)[nH]c(N)nc65)O[C@H]4n4cnc5c(=O)[nH]c(N)nc54)O[C@H]3n3cnc4c(=O)[nH]c(N)nc43)O2)c(=O)[nH]c1=O`, which Activity [1] is on record?
**A.** Active

**Q.** And the Activity [2]?
**A.** Active

**Q.** With `Cc1cn([C@H]2C[C@H](OP(=O)(O)OC[C@H]3O[C@@H](n4cc(C)c(=O)[nH]c4=O)C[C@@H]3O)[C@@H](COP(=O)(O)O[C@@H]3[C@H](O)[C@@H](COP(=O)(O)O[C@H]4[C@@H](O)[C@H](n5cnc6c(N)ncnc65)O[C@@H]4COP(=O)(O)O[C@H]4[C@@H](O)[C@H](n5ccc(N)nc5=O)O[C@@H]4COP(=O)(O)O[C@H]4[C@@H](O)[C@H](n5cnc6c(N)ncnc65)O[C@@H]4COP(=O)(O)O[C@@H]4[C@H](O)[C@@H](COP(=O)(O)O[C@@H]5[C@H](O)[C@@H](COP(=O)(O)O[C@H]6[C@@H](O)[C@H](n7ccc(=O)[nH]c7=O)O[C@@H]6COP(=O)(O)O[C@@H]6[C@H](O)[C@@H](COP(=O)(O)O[C@@H]7[C@H](O)[C@@H](COP(=O)(O)O[C@H]8[C@@H](O)[C@H](n9ccc(=O)[nH]c9=O)O[C@@H]8COP(=O)(O)O[C@@H]8[C@H](O)[C@@H](COP(=O)(O)O[C@H]9[C@@H](O)[C@H](n%10ccc(N)nc%10=O)O[C@@H]9COP(=O)(O)O[C@@H]9[C@H](O)[C@@H](COP(=O)(O)O[C@H]%10[C@@H](O)[C@H](n%11ccc(=O)[nH]c%11=O)O[C@@H]%10COP(=O)(O)O[C@@H]%10[C@H](O)[C@@H](COP(=O)(O)O[C@H]%11[C@@H](O)[C@H](n%12cnc%13c(N)ncnc%13%12)O[C@@H]%11COP(=O)(O)O[C@H]%11[C@@H](O)[C@H](n%12ccc(N)nc%12=O)O[C@@H]%11COP(=O)(O)O[C@@H]%11[C@H](O)[C@@H](COP(=O)(O)O[C@H]%12[C@@H](O)[C@H](n%13cnc%14c(=O)[nH]c(N)nc%14%13)O[C@@H]%12COP(=O)(O)O)O[C@H]%11n%11cnc%12c(=O)[nH]c(N)nc%12%11)O[C@H]%10n%10cnc%11c(=O)[nH]c(N)nc%11%10)O[C@H]9n9cnc%10c(=O)[nH]c(N)nc%109)O[C@H]8n8cnc9c(=O)[nH]c(N)nc98)O[C@H]7n7cnc8c(=O)[nH]c(N)nc87)O[C@H]6n6cnc7c(=O)[nH]c(N)nc76)O[C@H]5n5cnc6c(=O)[nH]c(N)nc65)O[C@H]4n4cnc5c(=O)[nH]c(N)nc54)O[C@H]3n3cnc4c(N)ncnc43)O2)c(=O)[nH]c1=O` as the compound, how does the Activity [1] read?
**A.** Active

**Q.** What about the Activity [2] of the same compound?
**A.** Active

**Q.** `Cc1cn([C@H]2C[C@H](OP(=O)(O)OC[C@H]3O[C@@H](n4cc(C)c(=O)[nH]c4=O)C[C@@H]3O)[C@@H](COP(=O)(O)O[C@H]3[C@@H](O)[C@H](n4ccc(N)nc4=O)O[C@@H]3COP(=O)(O)O[C@H]3[C@@H](O)[C@H](n4ccc(N)nc4=O)O[C@@H]3COP(=O)(O)O[C@@H]3[C@H](O)[C@@H](COP(=O)(O)O[C@H]4[C@@H](O)[C@H](n5ccc(=O)[nH]c5=O)O[C@@H]4COP(=O)(O)O[C@H]4[C@@H](O)[C@H](n5ccc(N)nc5=O)O[C@@H]4COP(=O)(O)O[C@H]4[C@@H](O)[C@H](n5cnc6c(N)ncnc65)O[C@@H]4COP(=O)(O)O[C@H]4[C@@H](O)[C@H](n5ccc(N)nc5=O)O[C@@H]4COP(=O)(O)O[C@@H]4[C@H](O)[C@@H](COP(=O)(O)O[C@H]5[C@@H](O)[C@H](n6ccc(N)nc6=O)O[C@@H]5COP(=O)(O)O[C@H]5[C@@H](O)[C@H](n6cnc7c(N)ncnc76)O[C@@H]5COP(=O)(O)O[C@H]5[C@@H](O)[C@H](n6ccc(N)nc6=O)O[C@@H]5COP(=O)(O)O[C@H]5[C@@H](O)[C@H](n6ccc(N)nc6=O)O[C@@H]5COP(=O)(O)O[C@H]5[C@@H](O)[C@H](n6cnc7c(N)ncnc76)O[C@@H]5COP(=O)(O)O[C@H]5[C@@H](O)[C@H](n6ccc(N)nc6=O)O[C@@H]5COP(=O)(O)O[C@H]5[C@@H](O)[C@H](n6ccc(N)nc6=O)O[C@@H]5COP(=O)(O)O[C@H]5[C@@H](O)[C@H](n6ccc(=O)[nH]c6=O)O[C@@H]5COP(=O)(O)O[C@@H]5[C@H](O)[C@@H](COP(=O)(O)O[C@H]6[C@@H](O)[C@H](n7ccc(=O)[nH]c7=O)O[C@@H]6COP(=O)(O)O[C@H]6[C@@H](O)[C@H](n7ccc(=O)[nH]c7=O)O[C@@H]6COP(=O)(O)O)O[C@H]5n5cnc6c(=O)[nH]c(N)nc65)O[C@H]4n4cnc5c(=O)[nH]c(N)nc54)O[C@H]3n3cnc4c(=O)[nH]c(N)nc43)O2)c(=O)[nH]c1=O` was tested. Which Activity [1] did it give?
**A.** Active

**Q.** What about the Activity [2] of the same compound?
**A.** Active
